Article PMC2118488 (The Journal of Experimental Medicine, 2007)
Ends that are not written are not given here. ABA = azidobenzoic acid, photoreactive group linked to the lysine of the peptide

Tests used:
T1 thymocytes = experiment: Fetal thymic organ culture; assay type: cell-based, mouse; conditions: high concentrations (100 μM shown in Fig. 1 D)
Summary of the method: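 E15 fetal thymi from T1 β2m−/− Rag−/− TCR transgenic mice were cultured 7 d without peptide or with 1 μM exogenous peptide, with 0.2 μM and 100 μM also shown for two variants. Cells were stained for CD4, CD8α and/or CD8β and read by flow cytometry.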

H-2K^d = H-2K^d (Mus musculus, UniProt P01902); experiment: Peptide binding to H-2K^d; conditions: unpublished data
S14 thymocytes = experiment: Fetal thymic organ culture; assay type: cell-based, mouse; conditions: S14 TCR transgenic FTOC
Summary of the method: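 Fetal thymi (E15) from Rag−/− β2m−/− S14 TCR transgenic mice were cultured for 7 d with peptide variants. Thymocytes were stained for CD4, CD8α and/or CD8β and analysed by flow cytometry.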

Affinity for H-2K^d relative to 4P (H-2K^d) | Substance | Selection outcome in FTOC at high peptide concentrations (T1 thymocytes) | Selecting potential in FTOC (S14 thymocytes)
– | 4A: variant of SYIPSAEK(ABA)I with proline at position 4 replaced by alanine (SYIASAEK(ABA)I) | could induce negative selection | –
– | 4S: variant of SYIPSAEK(ABA)I with proline at position 4 replaced by serine (SYISSAEK(ABA)I) | could induce negative selection | –
fivefold lower affinity than 4P | 4L: variant of SYIPSAEK(ABA)I with proline at position 4 replaced by leucine (SYILSAEK(ABA)I) | – | threshold ligand
